Assay outcomes as filed in PubChem BioAssay.
Compounds with a hit are over-represented: about 2.8% of the library has one in this group of screens.
NPY Y1 blocker: NPY-Y1 receptor antagonists, primary screen, cell-based. HEK293-CNG Y1 cells, membrane potential fluorescence; NPY at EC95, then isoproterenol. inhibition, % at 3.6 µM. 200,000 compounds, 1% hits. AID 1040, 2008;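 active = inhibition above the campaign mean inhibition of all tested compounds plus 3 SD, cut at about 20% in these data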
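Material: Y1- and CNG-channel-expressing HEK293 cells / Probe or stimulus: NPY 25 nM then isoproterenol 1 µM plus Ro 20-1724 25 µM / Doses: 3.6 µM single dose, DMSO 0.4% / Schedule: compound incubation 1 h at room temperature, readout 45 min post-stimulation / Signal: membrane potential fluorescence / Benchmarks: isoproterenol-only wells as full block versus NPY-plus-isoproterenol wells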
NPY-Y1 PAM-ag: NPY-Y1 receptor potentiators or agonists, primary screen, cell-based; activation, % at 3.6 µM; NPY-Y1 expressing cells, potentiator/agonist activation; 220,000 compounds, 0.37% hits; Neuropeptide Y receptor type 1 (Homo sapiens), P25929; in the data active = activation above about 33%, passing the limit was not always enough;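 also: cells stimulated with NPY at EC10 then isoproterenol at EC100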
NPY-Y2 antag: NPY-Y2 receptor antagonists, primary screen, cell-based. Neuropeptide Y receptor type 2 (Homo sapiens), P49146. NPY-Y2 expressing cells, antagonist mode. inhibition, % at 2.7 µM. 140,000 compounds, 0.99% hits. AID 793, 2007; in the data active = inhibition above about 17%
Target sequence (P49146 whole entry, looked up): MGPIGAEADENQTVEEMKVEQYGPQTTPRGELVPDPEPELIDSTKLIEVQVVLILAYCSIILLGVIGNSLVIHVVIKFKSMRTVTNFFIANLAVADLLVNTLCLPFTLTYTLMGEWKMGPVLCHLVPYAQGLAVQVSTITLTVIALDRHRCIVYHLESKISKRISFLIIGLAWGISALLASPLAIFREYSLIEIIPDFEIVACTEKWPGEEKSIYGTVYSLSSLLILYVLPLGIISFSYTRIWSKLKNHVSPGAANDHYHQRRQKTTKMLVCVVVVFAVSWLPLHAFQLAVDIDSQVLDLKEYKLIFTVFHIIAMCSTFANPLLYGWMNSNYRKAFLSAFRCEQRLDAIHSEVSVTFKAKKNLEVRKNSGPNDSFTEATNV
MDM2 E3 inh: MDM2-luciferase reporter signal enhancers, primary screen, MDM2 E3 ligase inhibitor project, cell-based, luminescence, 1536-well. E3 ubiquitin-protein ligase Mdm2 (Homo sapiens), Q00987. cell-based MDM2 ubiquitination luciferase reporter, 2 h; 0 = plate control, 100 = twice control, blank-subtracted. signal enhancement, % at 5 µM. 210,000 compounds, 0.11% hits. AID 1230, 2008;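 active = signal enhancement of 30% or more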;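 also: luminescence tracks abundance of the self-degrading MDM2-luciferase fusion protein; higher signal means inhibition of MDM2 E3 ligase activity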
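Assay system: mammalian cells stably expressing self-ubiquitinating, self-degrading MDM2 E3–luciferase fusion. Quantity: 2000 cells in each well. Medium: DMEM culture medium. Compound dosing: single-point 5 µM. Timing: cell settling 4 h, compound treatment 2 h, both 37 °C. Technique: luciferase luminescence. Read-out basis: percent signal gain over controls, blank-subtracted. Benchmarks: plate controls and plate blanks.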
Measles CPE: compounds protecting cells from measles virus cytopathic effect, primary screen, measles RdRp inhibitor project, single point, MLSMR library, absorbance; AID 841, 2007; protection (pct of control), % at 4 µM; Measles virus-infected cells, CPE protection; 140,000 compounds, 1.5% hits; in the data active = protection mostly above about 24%, no sharp cut-off; inactive = mostly below about 26%
NPY-Y2 PAM-ag: NPY-Y2 potentiators or agonists, primary screen, cell-based. Neuropeptide Y receptor type 2 (Homo sapiens), P49146. cells expressing NPY-Y2, potentiator/agonist read-out. activation, % at 3.6 µM. 220,000 compounds, 0.45% hits. AID 1359, 2008; in the data active = activation above about 27%;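 also: cells stimulated with NPY near EC25 plus isoproterenol at EC100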
NPY-Y1 antag ct: NPY-Y1 receptor antagonists, selectivity check, counter-screen for NPY-Y2 antagonist project, cell-based. shares compounds with NPY-Y2 antag. cell-based NPY-Y1 antagonism counterscreen. inhibition, % at 3.6 µM. 710 compounds, 19% hits. AID 1256, 2008; in the data active = inhibition above about 20%;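 also: cells challenged with NPY then isoproterenol with cAMP sensed through a CNG channel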
NPY2 antag conf: NPY-Y2 receptor antagonists, retest of hits, confirmation, HEK293-CNG cells, membrane potential fluorescence, triplicate; HEK293 NPY-Y2 CNG channel; shares compounds with NPY-Y2 antag; inhibition, % at 2.8 µM; 710 compounds, 32% hits;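 active = mean inhibition of triplicate wells above the hit cutoff set in the primary screen, cut at about 17% in these data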
Large screens that a line does not name were inactive (follow-up assays come after a bar, where shown).

CCCCNC(=O)c1onc(CSc2ccccc2F)c1C(=O)O	NPY-Y2 antag 37 | NPY-Y1 antag ct inactive | NPY2 antag conf 18
COc1cccc2cc(C(=O)N3CCCCC3C)c(=O)oc12 (stereo unspecified)	none
CCOc1ccc(-c2nnn(CC(=O)c3ccc4c(c3)OCCO4)n2)cc1	none
O=C(NC(=S)Nc1ccccc1N1CCCCC1)c1ccco1	NPY-Y2 antag 18 | NPY-Y1 antag ct inactive | NPY2 antag conf inactive
CC(C)(CO)NCC(O)Cn1cc(C=O)c2ccccc21 (stereo unspecified)	none (no result: NPY-Y2 antag, Measles CPE)
COC(=O)C(C)(C)ONC(=O)Nc1ccccc1	none
CNC(=S)NNC(=O)CCn1nc(C)c(Br)c1C	none
COc1cc(CO)ccc1OCc1nnnn1-c1ccc(C)cc1	none (no result: NPY-Y2 antag, Measles CPE)
COc1ccc2cc(Br)ccc2c1CC(=O)N(C)C	none (no result: NPY-Y2 antag, Measles CPE)
O=C(Nc1ccc(Cl)cc1)c1csc(-c2ccccc2)n1	NPY-Y2 antag 20 | NPY-Y1 antag ct inactive | NPY2 antag conf 23
CCOC(=O)C1CCN(c2nc(C)nc3c2oc2ccccc23)CC1	none (no result: NPY Y1 blocker, NPY-Y1 PAM-ag, NPY-Y2 antag, NPY-Y2 PAM-ag)
OC1(c2ccccc2)CCN(Cc2ccccc2)C2CCCCC21 (stereo unspecified)	NPY-Y2 antag 29 | NPY-Y1 antag ct inactive | NPY2 antag conf 43
CC(CCc1ccccc1)NC(=O)N1CCOCC1 (stereo unspecified)	none
CCCC(O)(CCC)C(=O)NN(C(=O)OC)c1ccccc1	NPY-Y2 antag 20 | NPY-Y1 antag ct inactive | NPY2 antag conf inactive
CCOC(=O)C1CCCN(c2nc(C)nc3c2oc2ccccc23)C1 (stereo unspecified)	NPY-Y2 antag 18 | NPY-Y1 antag ct inactive | NPY2 antag conf inactive
Cc1ccccc1C(=O)c1cccn1CC(=O)NCCN1CCN(c2cccc(C)c2C)CC1	NPY-Y2 antag 21 | NPY-Y1 antag ct inactive | NPY2 antag conf 25
Cc1ccc(CNC(=O)c2cn(C3CCCCC3)c(=O)c3c2c2ccccc2n3C)o1	NPY-Y2 antag 20 | NPY-Y1 antag ct inactive | NPY2 antag conf inactive
Cc1ccc(N=C(NOC(=O)c2ccccc2)c2nonc2N)c(C)c1	NPY-Y2 antag 25 | NPY-Y1 antag ct inactive | NPY2 antag conf inactive
CCc1ccc(OCC(=O)NC(NC(=S)Nc2ccccc2)C(Cl)(Cl)Cl)cc1 (stereo unspecified)	none
CC(=O)c1cn(S(=O)(=O)c2ccccc2)c2ccccc12	none
C/C(CC1CC2=C(CC1(C)C)C(C)(C)CCC2)=N\NC(N)=S (stereo unspecified)	none
Cc1ccc(C)c(NS(=O)(=O)c2cc(C(=O)Nc3ccccc3-c3ccccc3)ccc2C)c1	NPY-Y2 antag 22 | NPY-Y1 antag ct inactive | NPY2 antag conf 117
S=c1nc[nH]c2c1[nH]c1ccc(Cl)cc12	none (no result: NPY Y1 blocker, NPY-Y2 antag, MDM2 E3 inh, Measles CPE)
CCCCOC(=O)Nc1nc(C)c(C(=O)OCC)s1	NPY-Y2 antag 18 | NPY-Y1 antag ct inactive | NPY2 antag conf inactive
CCn1nc(C(=O)OCC(=O)c2cc(C)n(Cc3cccs3)c2C)c2ccccc2c1=O	NPY-Y2 antag 24 | NPY-Y1 antag ct inactive | NPY2 antag conf 25
